ChEMBL document CHEMBL4316597, “Design, Synthesis, and Biological Evaluation of Itaconic Acid Derivatives as Potential Anti-Influenza Agents” (J Med Chem, 2019)
Activity calls are given as the source filed them. The rule behind the calls is not given here.

Assays:
[1] = Cytotoxicity against MDCK cells assessed as cell death after 72 hrs by MTT assay; assay type: cell-based, Canis lupus familiaris; details: dog
Procedure, shortened: (§1)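 MDCK or RD cells at 2 × 10^4/well in E10, overnight at 37 °C/5% CO2, DPBS wash, then exposed to graded compound concentrations for 72 h. MTT added for 3 h, formazan dissolved in DMSO, absorbance read at 570 nm. CC50 (50% cell death) by Reed–Muench.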

[2] = Selectivity ratio of CC50 for MDCK cells to EC50 for Influenza A virus (A/WSN/33); assay type: toxicity; details: dog, read-out: Ratio CC50/EC50
Procedure, shortened: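 SI is calculated as CC50 (MDCK, 72 h MTT) divided by EC50 (72 h crystal-violet CPE assay in MDCK).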

Influenza A virus [3] = experiment: Antiviral activity against Influenza A virus (A/WSN/33) infected in MDCK cells assessed as reduction in virus-induced cytopathic effect after 72 hrs by crystal violet-staining based assay; assay type: functional, organism-based; details: A/WSN/1933(H1N1)
Procedure, shortened: (§2)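 Cells seeded at 2 × 10^4/well in E10 (DMEM, 10% FBS), 16–24 h at 37 °C/5% CO2, washed with DPBS, then infected at nine-fold TCID50 with or without serial compound concentrations. Influenza is run in MDCK and enterovirus/rhinovirus in RD. Incubated 72 h, fixed in 4% paraformaldehyde, stained with 0.1% crystal violet, and read for cell density. EC50 = 50% CPE inhibition by Reed–Muench; mean ± S.D. of at least three runs.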

Enterovirus [4] = experiment: Antiviral activity against Rhinovirus 71903 infected in human RD cells after 72 hrs by crystal violet-staining based assay; assay type: functional, organism-based; details: Enterovirus, 71903, RD; procedure, shortened: as §2
[5] = Cytotoxicity against human RD cells assessed as cell death after 72 hrs by MTT assay; assay type: cell-based; procedure, shortened: as §1
Influenza A virus [6] = experiment: Antiviral activity against Influenza A virus (A/WSN/33) infected in MDCK cells at 1 uM added at 3 hrs to 9 hrs post infection and measured after 9 hrs by plaque assay; assay type: functional, organism-based; details: A/WSN/1933(H1N1)
Procedure, shortened: (§3)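 MDCK monolayers exposed to compound (1 or 10 μM) over windows of −3, −1, 0, 3 or 6 to 9 h pi. A/WSN/33 adsorbed at MOI 0.1 from −1 to 0 h, then removed with a PBS wash. Supernatant taken at 9 h pi and titred by plaque assay, normalised to virus-only (100%). Average of three independent experiments.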

[7] = Selectivity ratio of CC50 for human RD cells to EC50 for Enterovirus A71 TW/4643/1998; assay type: toxicity; details: read-out: Ratio CC50/EC50
Procedure, shortened: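 RD cells (2 × 10^4/well, DMEM 10% FBS, 16–24 h) infected with enterovirus at nine-fold TCID50 with compound, 72 h, 37 °C, 5% CO2. Cells were fixed in 4% paraformaldehyde, stained with 0.1% crystal violet, and EC50 taken by Reed–Muench. CC50 came from 72 h exposure of uninfected RD cells, MTT 3 h, A570, Reed–Muench. SI = CC50/EC50; three independent experiments.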

Enterovirus [8] = experiment: Antiviral activity against Rhinovirus 71803 infected in human RD cells after 72 hrs by crystal violet-staining based assay; assay type: functional, organism-based; details: Enterovirus, 71803, RD; procedure, shortened: as §2
[9] = Selectivity ratio of CC50 for MDCK cells to EC50 for pandemic Influenza A virus A/TW/2235/09 (H1N1) SO4; assay type: toxicity; details: dog, read-out: Ratio CC50/EC50
Procedure, shortened: (§4)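 MDCK cells (2 × 10^4/well, E10, 16–24 h) infected at nine-fold TCID50 with compound for 72 h, 37 °C, 5% CO2. Cells were fixed in 4% paraformaldehyde and stained with crystal violet; EC50 is from Reed–Muench. For CC50, cells had compound alone for 72 h, then MTT 3 h, DMSO, A570, Reed–Muench. SI = CC50/EC50; three independent experiments.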

Influenza A virus [10] = experiment: Antiviral activity against Influenza A virus A/TW/3446/02 (H3N2) infected in MDCK cells after 72 hrs by crystal violet-staining based assay; assay type: functional, organism-based; procedure, shortened: as §2
MDCK = experiment: Inhibition of CRM1 in MDCK cells infected with Influenza A virus (A/WSN/33) assessed as reduction in CRM1-mediated viral protein nuclear export by measuring reduction in NP protein distribution to cytoplasm at 1 uM measured after 9 hrs post infection by IF-staining based microscopy; assay type: cell-based; details: Canis lupus familiaris
Procedure, shortened: (§5)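 MDCK cells grown on coverslips (2 × 10^5/well, 16 h), infected at MOI 0.1 for 1 h, washed, then kept in E0 with test compound (1 or 10 μM) or LMB 10 nM; DMSO 0.05% as mock. Fixed at 9 h pi in 4% paraformaldehyde and immunostained for M1, NP, NS2 or PA (1:50), with Hoechst nuclear stain. Viewed by confocal microscopy at 63×. NP nuclear/cytoplasmic intensity ratio quantified; three independent experiments.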

enterovirus D68 = experiment: Antiviral activity against Enterovirus D68 TW/2795/2014 clade B3 infected in human RD cells after 72 hrs by crystal violet-staining based assay; assay type: functional, organism-based; details: Enterovirus D, TW/2795/2014 clade B3, RD; procedure, shortened: as §2
Influenza A virus [11] = experiment: Antiviral activity against pandemic Influenza A virus A/TW/2235/09 (H1N1) SO4 infected in MDCK cells after 72 hrs by crystal violet-staining based assay; assay type: functional, organism-based; details: A/TW/2235/09 (H1N1) SO4, MDCK; procedure, shortened: as §2
Influenza A virus [12] = experiment: Antiviral activity against Influenza A virus (A/WSN/33) infected in MDCK cells at 1 uM added at -1 hrs to 9 hrs post infection and measured after 9 hrs by plaque assay; assay type: functional, organism-based; details: A/WSN/1933(H1N1); procedure, shortened: as §3
Influenza A virus [13] = experiment: Inhibition of viral protein sub-cellular distribution in Influenza A virus (A/WSN/33) infected in MDCK cells assessed as reduction in M1 protein distribution to cytoplasm at 1 uM measured after 9 hrs post infection by IF-staining based microscopy; assay type: functional, organism-based; details: A/WSN/1933(H1N1); procedure, shortened: as §5
Enterovirus A71 = experiment: Antiviral activity against Enterovirus A71 TW/4643/1998 infected in human RD cells after 72 hrs by crystal violet-staining based assay; assay type: functional, organism-based; details: Enterovirus A, TW/4643/1998, RD; procedure, shortened: as §2
[14] = target: Hemagglutinin (Influenza A virus) (UniProt B4URE7); experiment: Inhibition Influenza A virus (A/WSN/33) HA infected in guinea pig RBC assessed as reduction in hemagglutination at serial dilution from 50 uM after 1 hr by HAI assay; details: Influenza A virus (A/WSN/1933(H1N1))
Chain of Hemagglutinin (Influenza A virus) (B4URE7 as listed by the source): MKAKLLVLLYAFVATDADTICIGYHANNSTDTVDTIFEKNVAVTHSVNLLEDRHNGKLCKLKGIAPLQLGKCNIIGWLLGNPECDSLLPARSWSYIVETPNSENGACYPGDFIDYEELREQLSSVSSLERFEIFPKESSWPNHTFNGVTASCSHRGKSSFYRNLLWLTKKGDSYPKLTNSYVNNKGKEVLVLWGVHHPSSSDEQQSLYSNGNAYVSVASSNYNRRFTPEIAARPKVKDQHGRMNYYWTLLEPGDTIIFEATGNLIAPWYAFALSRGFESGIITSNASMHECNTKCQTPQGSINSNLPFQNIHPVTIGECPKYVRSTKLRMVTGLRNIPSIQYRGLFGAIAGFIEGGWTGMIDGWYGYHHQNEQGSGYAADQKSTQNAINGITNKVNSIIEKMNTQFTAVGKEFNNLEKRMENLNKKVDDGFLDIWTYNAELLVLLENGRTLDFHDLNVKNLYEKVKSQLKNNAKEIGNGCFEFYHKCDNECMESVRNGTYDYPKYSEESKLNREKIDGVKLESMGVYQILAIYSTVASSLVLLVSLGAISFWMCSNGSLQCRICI
Procedure, shortened: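 Virus titrated on 0.5% guinea pig RBCs to define 1 HA unit; 4 HA units used. Compound two-fold serially diluted from 50 µM and mixed with virus for 30 min at room temperature, or tested without virus for direct agglutination. 0.5% RBCs then added and agglutination scored after 1 h. DMSO/RBC-only and virus-only controls included.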

[15] = Selectivity ratio of CC50 for MDCK cells to EC50 for Influenza A virus A/TW/3446/02 (H3N2); assay type: toxicity; details: dog, read-out: Ratio CC50/EC50; procedure, shortened: as §4

Row | Compound | CC50 at 72 h [1] [µM] | selectivity ratio [2] | EC50 (Influenza A virus [3]) [µM] | further results
1 | C=C(CC(=O)Nc1ccc(F)cc1Br)C(=O)Nc1ccc(F)cc1Br | > 110 | > 42 | 2.59 | –
2 | C=C(CC(=O)Nc1ccc(Cl)cc1F)C(=O)Nc1ccc(Cl)cc1F | > 110 | > 164 | 0.67 | –
3 | C=C(CC(=O)Nc1cc(Cl)ccc1F)C(=O)O | > 110 | – | > 50 | –
4 | C=C(CC(=O)Nc1ccc(C(F)(F)F)cc1F)C(=O)Nc1ccc(C(F)(F)F)cc1F | > 110 | > 785 | 0.14 | EC50 (Enterovirus [4]): > 50 µM; CC50 at 72 h [5]: 9.31 µM; Activity (Influenza A virus [6]): Active; selectivity ratio [7]: 1; EC50 (Enterovirus [8]): > 50 µM; selectivity ratio [9]: > 67; EC50 (Influenza A virus [10]): 0.96 µM; inhibition (MDCK): Active; EC50 (enterovirus D68): > 50 µM; EC50 (Influenza A virus [11]): 1.62 µM; Activity (Influenza A virus [12]): Active; inhibition (Influenza A virus [13]): inactive; EC50 (Enterovirus A71): 6.69 µM; inhibition [14]: inactive; selectivity ratio [15]: > 114
5 | C=C(CC(=O)Nc1cc(Cl)ccc1F)C(=O)Nc1cc(Cl)ccc1F | 19.9 | 111 | 0.18 | –
6 | C=C(CC(=O)Nc1ccc(F)cc1F)C(=O)O | > 110 | – | > 50 | –
7 | C=C(CC(=O)Nc1ccc(F)cc1C(F)(F)F)C(=O)O | > 110 | – | > 50 | –
8 | C=C(CC(=O)Nc1ccc(C(F)(F)F)cc1F)C(=O)O | > 110 | – | > 50 | –
9 | C=C(CC(=O)Nc1ccc(Cl)cc1F)C(=O)O | > 110 | – | > 50 | –
10 | C=C(CC(=O)Nc1cc(F)ccc1F)C(=O)O | > 110 | – | > 50 | –
11 | C=C(CC(=O)NCc1cc(F)ccc1F)C(=O)NCc1cc(F)ccc1F | > 110 | – | > 50 | –
12 | C=C(CC(=O)Nc1cc(OC)ccc1F)C(=O)Nc1cc(OC)ccc1F | > 110 | > 229 | 0.48 | –
13 | C=C(CC(=O)Nc1ccccc1C(F)(F)F)C(=O)Nc1ccccc1C(F)(F)F | > 110 | – | > 50 | –
